In ChEMBL document CHEMBL4428115, “Molecular docking studies, biological and toxicity evaluation of dihydroisoquinoline derivatives as potential anticancer agents” (Bioorg Med Chem, 2016):
Calls of active or inactive are those of the source. The calls are words filed in the database; no cut-off is given here.

How the values were obtained:
HL-60 [1] = experiment: Increase in caspase 3/7 activation in human HL60 cells using Ac-DEVD-ACC as substrate at 3 ug/ml after 24 hrs by fluorescence assay relative to control; format: functional, cell-based
In short: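 HL-60 exposed 24 h to 3 µg/mL (DMSO control), lysed at 1.2 × 10^6 cells/mL in HEPES/sucrose/Triton lysis buffer pH 7.3 for 30 min at 4°C. Lysate added to DTT-containing reaction buffer with Ac-DEVD-ACC at 10 µM final (ex 360/em 460 nm). Fluorescence recorded 90 min at 37°C, normalized to Lowry protein, and expressed relative to untreated control; three experiments.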

[2] = Selectivity index, ratio of IC50 for mouse BALB/3T3 cells to IC50 for human LoVo/DX cells; format: toxicity; settings: BALB/3T3 cells versus LoVo/DX cells, read-out: Ratio IC50
[3] = Selectivity index, ratio of IC50 for mouse BALB/3T3 cells to IC50 for human A498 cells
LoVo [4] = experiment: Antiproliferative activity against human LoVo cells; format: functional, cell-based
[5] = Selectivity index, ratio of IC50 for mouse BALB/3T3 cells to IC50 for human LoVo cells; format: toxicity; settings: BALB/3T3 cells versus LoVo cells, read-out: Ratio IC50
MCF10 = experiment: Antiproliferative activity against human MCF10 cells after 72 hrs by SRB assay; format: cell-based; settings: MCF10, 72 h
In short: (§1)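 Adherent cells plated at 1 × 10^4 per well 24 h before treatment, then exposed 72 h to compounds diluted from 20 mg/mL DMSO stock (0.01–1000 µg/mL). Fixed in cold 50% TCA at 4°C for 1 h, stained with 0.4% sulforhodamine B, bound dye extracted with 10 mM Tris, OD at 540 nm. Triplicates, 3–5 experiments; IC50 per experiment, mean ± SD.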

MV4-11 = experiment: Antiproliferative activity against human MV411 cells; format: functional, cell-based
PC-3 = experiment: Antiproliferative activity against human PC3 cells; format: functional, cell-based
MCF7 = experiment: Antiproliferative activity against human MCF7 cells after 72 hrs by SRB assay; format: functional, cell-based; settings: MCF7, 72 h; in short: as §1
HL-60 [6] = experiment: Decrease in mitochondrial membrane potential in human HL60 cells at 3 ug/ml after 24 hrs using JC-1 staining based flow cytometry relative to control; format: functional, cell-based
In short: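 HL-60 treated 24 h at 3 µg/mL alongside DMSO control; […] for 24 h served as the low-potential control. Cells stained with JC-1 at 10 µg/mL final for 30 min at 37°C in the dark, washed, and analysed by flow cytometry (red aggregates vs green monomers). Three independent experiments, mean ± SD.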

[7] = Acute dermal toxicity in Wistar rat assessed as pathological changes at 2000 mg/kg topically applied to shaved dorsal skin as single dose for 24 hrs measured for 14 days; format: organism-based; settings: in vivo, topical_or_ocular
In short: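 Wistar rats, 5 males and 5 females; single 2000 mg/kg bw dermal application to shaved dorsal skin (about 41 cm2 per male, 31 cm2 per female) for 24 h. General and detailed clinical observations daily over a 14-day observation period, then animals euthanized; treated skin examined for pathological changes.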

[8] = Selectivity index, ratio of IC50 for mouse BALB/3T3 cells to IC50 for human MCF7 cells; format: toxicity; settings: BALB/3T3 cells versus MCF7 cells, read-out: Ratio IC50
In short: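 Selectivity index is the BALB/3T3 IC50 divided by the MCF-7 IC50. Both adherent lines were plated at 1 × 10^4 per well, dosed 24 h later with 0.01–1000 µg/mL (diluted from 20 mg/mL DMSO stock) for 72 h, then fixed with cold TCA and stained with SRB, reading at 540 nm. Triplicate wells; 3–5 repeat experiments.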

[9] = Toxicity in New Zealand albino rabbit assessed as acute skin irritation/corrosion at 0.5 g topically applied to shaved skin for 4 hrs measured 1 to 72 hrs post dose; design: species or system Oryctolagus cuniculus; settings: in vivo, topical_or_ocular
In short: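 Test item applied under a protective band for 4 h to one rabbit first, then to two more animals to confirm or exclude irritation. Treated skin scored at 1, 24, 48 and 72 h after exposure, with daily morbidity and mortality checks. Animals euthanized after the observation period.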

[10] = Acute toxicity in Balbc/cmdb mouse assessed as clinical signs at 2000 mg/kg, po administered as single dose in second stage of experiment measured immediately post dose; format: organism-based; settings: in vivo
In short: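 Acute toxic class method per OECD Guideline 423 / EU Method B.1 tris, run in three stages of three female Balbc/cmdb mice each. Fasted about 3 h, then given a single dose by metal stomach tube in DMSO at 0.5 mL/100 g bw. Stage doses were 300, 2000, then 2000 mg/kg bw. General and detailed clinical observations daily for 14 days; body weights recorded.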

CCRF-CEM = experiment: Antiproliferative activity against human CCRF-CEM cells; format: functional, cell-based
BALB/3T3 = experiment: Antiproliferative activity against mouse BALB/3T3 cells after 72 hrs by SRB assay; format: cell-based; settings: BALB/3T3, 72 h; in short: as §1
[11] = Selectivity index, ratio of IC50 for mouse BALB/3T3 cells to IC50 for human CEM/C2 cells; format: toxicity; settings: BALB/3T3 cells versus CEM/C2 cells, read-out: Ratio IC50
[12] = Antiproliferative activity against human LoVo/DX cells; format: functional, cell-based
[13] = Selectivity index, ratio of IC50 for human MCF10 cells to IC50 for human MCF7 cells; format: toxicity; settings: MCF10 cells versus MCF7 cells, read-out: Ratio IC50
In short: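 Selectivity index is the ratio of the IC50 for the normal line to the IC50 for the cancer line. Both IC50 values come from 72 h antiproliferative assays: SRB for adherent cells, MTT for HL-60.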

[14] = Antioxidant activity assessed as DPPH free radical scavenging activity; format: functional
HL60/MX2 = experiment: Antiproliferative activity against human HL60/MX2 cells after 72 hrs by MTT assay; format: functional, cell-based; settings: HL60/MX2, 72 h
In short: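 Leukemia cells seeded at 1 × 10^4 per well 24 h before adding compounds (0.01–1000 µg/mL from DMSO stock), exposed 72 h. MTT (5 mg/mL stock) added for 4 h, then DMF/SDS lysis mixture; absorbance at 570 nm read after 24 h. Triplicates per experiment, 3–5 repeats; IC50 calculated per experiment, reported as mean ± SD.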

LoVo [15] = experiment: Potency index, ratio of bestatin IC50 to compound IC50 for human LoVo cells; format: functional
A498 = experiment: Antiproliferative activity against human A498 cells; format: functional, cell-based
K562 = experiment: Antiproliferative activity against human K562 cells; format: functional, cell-based
Jurkat = experiment: Antiproliferative activity against human Jurkat cells; format: functional, cell-based
[16] = Selectivity index, ratio of IC50 for mouse BALB/3T3 cells to IC50 for human LNCAP cells; format: toxicity; settings: BALB/3T3 cells versus LNCAP cells, read-out: Ratio IC50
HL-60 [17] = experiment: Effect on Bcl-2 expression in human HL60 cells at 1 ug/ml after 72 hrs by Western-blot analysis; format: functional, cell-based
In short: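 HL-60 (2 × 10^5 cells/mL) treated 72 h at 1 µg/mL with DMSO control, then lysed in RIPA buffer with protease/phosphatase inhibitors. 100 µg protein resolved on 4–20% gels and transferred to nitrocellulose. Probed with rabbit primary antibody, fluorescein-linked anti-rabbit secondary, then anti-fluorescein–alkaline phosphatase with ECF substrate; fluorescence scanned. Densitometry normalized to actin, reported as fold change versus control.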

Q: For `CCOC(=O)C1(C(=O)OCC)Cc2cc(OCc3ccccc3)cc(OCc3ccccc3)c2C=N1`, which Activity (HL-60 [1]) is on record?
A: Its Activity is “Active”.

Q: And the selectivity ratio [2]?
A: The selectivity ratio was 8.8.

Q: And the “Ratio IC50” value [3]?
A: Its value is 2.7.

Q: And the IC50 (LoVo [4])?
A: The IC50 was 1.1 µM.

Q: What about the selectivity ratio [5] of the same compound?
A: The selectivity ratio was 32.6.

Q: What about the IC50 (MCF10) of the same compound?
A: Its IC50 is 40.2 µM.

Q: What about the IC50 (MV4-11) of the same compound?
A: Its IC50 is 64.4 µM.

Q: And the IC50 (PC-3)?
A: The IC50 was 4.2 µM.

Q: What about the IC50 (MCF7) of the same compound?
A: The IC50 was 9.6 µM.

Q: And the Activity (HL-60 [6])?
A: The Activity was “Active”.

Q: What about the Activity [7] of the same compound?
A: The Activity was “Non-Toxic”.

Q: What about the selectivity ratio [8] of the same compound?
A: Its selectivity ratio is 3.7.

Q: What about the Activity [9] of the same compound?
A: Its Activity is “Non-Toxic”.

Q: What about the Activity [10] of the same compound?
A: The Activity was “Toxic”.

Q: What about the IC50 (CCRF-CEM) of the same compound?
A: The IC50 was 0.7 µM.

Q: And the IC50 (BALB/3T3)?
A: The IC50 was 35.9 µM.

Q: What about the selectivity ratio [11] of the same compound?
A: Its selectivity ratio is 89.7.

Q: What about the IC50 [12] of the same compound?
A: Its IC50 is 4.1 µM.

Q: What about the selectivity ratio [13] of the same compound?
A: Its selectivity ratio is 4 to 8.

Q: What about the IC50 [14] of the same compound?
A: Its IC50 is 1000 µM.

Q: And the IC50 (HL60/MX2)?
A: Its IC50 is 5.1 µM.

Q: And the “Ratio IC50” value (LoVo [15])?
A: The value was 212.

Q: And the IC50 (A498)?
A: The IC50 was 13.3 µM.

Q: What about the IC50 (K562) of the same compound?
A: Its IC50 is 70 µM.

Q: What about the IC50 (Jurkat) of the same compound?
A: Its IC50 is 14.4 µM.

Q: What about the selectivity ratio [16] of the same compound?
A: The selectivity ratio was 10.9.

Q: And the Activity (HL-60 [17])?
A: The Activity was “inactive”.
